Experimental data taken from ChEMBL document CHEMBL1123435, “Synthesis of 11H-pyridocarbazoles and derivatives. Comparison of their DNA binding and antitumor activity with those of 6H- and 7H-pyridocarbazoles” (1986).

Tests used:
Calf thymus DNA = assay: Binding affinity towards calf thymus DNA, at pH 5; assay type: nucleic-acid assay; conditions: Bos taurus
Outline: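 Affinity for sonicated calf thymus DNA determined by ethidium bromide competition by fluorescence. Four cells were run together: buffer, DNA (1.5 μg/mL), and drug at 3 and 6 μg/mL plus DNA. Ethidium bromide (50 μg/mL of buffer) was added in aliquots, and apparent constants were derived from Scatchard plots of competition. Where a ligand fluoresces strongly when bound, direct fluorometric titration was used instead.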

L1210 [1] = assay: Inhibitory activity against L1210 cell culture; assay type: functional; conditions: Mus musculus, read-out: ED50 (the source's name)
Outline: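 L1210 cells in exponential growth (1 × 10⁵/mL) were held for 24 h at 37 °C in RPMI 1640 with 10% fetal calf serum across a range of drug concentrations. Total cells were counted electronically. Duplicate treated cultures were expressed as a percentage of triplicate untreated controls. ED50 came from linear regression of percent residual cells against concentration on a semilog scale.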

L1210 [2] = assay: Dose required to inhibit the cloning efficiency to a factor of 0.37 after 24-h exposure to the drug; assay type: functional; conditions: Mus musculus, L1210, 24 h
Outline: (§1)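 Exponentially growing L1210 cells (1 × 10⁵/mL) in RPMI 1640 with 10% fetal calf serum were exposed to the drug for 24 h at 37 °C. They were then diluted to 250 and 500 cells/mL and plated in Noble agar. After 14 days at 37 °C in 5% CO2, colonies >0.2 mm were counted, in triplicate per concentration. CE37 (cloning efficiency reduced to 0.37) was read from dose-response curves.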

L1210 [3] = assay: Dose required to inhibit the cloning efficiency to a factor of 0.37 after 24-h exposure to the drug in L1210 cell; assay type: functional; conditions: Mus musculus, L1210, 24 h; outline: as §1

Row | SMILES | K app (Calf thymus DNA) | EC50 (L1210 [1]) | EC37 (L1210 [2]) | EC37 (L1210 [3])
1 | CC(=O)[O-].Cc1c2cc[n+](C)cc2c(C)c2c1[nH]c1ccc(O)cc12 [ELLIPTINIUM ACETATE] | 1.3e+06 M⁻¹ | 0.06 µg/mL | 0.013 µg/mL | 
2 | COc1ccc2[nH]c3c(ccc4c3ccc[n+]4C)c2c1 | 60000 M⁻¹ |  |  | 
3 | COc1ccc2[nH]c3c4c[n+](C)ccc4c(C)cc3c2c1 | 100000 M⁻¹ |  |  | 
4 | C[n+]1ccc2ccc3[nH]c4ccc(O)cc4c3c2c1.[I-] | 180000 M⁻¹ | 0.12 µg/mL |  | 
5 | COc1ccc2[nH]c3ccc4cc[n+](C)cc4c3c2c1.[I-] | 300000 M⁻¹ | 0.38 µg/mL |  | 
6 | CC(=O)[O-].Cc1c2cc[n+](C)cc2c(C)c2c1[nH]c1ccccc12 | 230000 M⁻¹ | 0.544 µg/mL |  | 0.4 µg/mL
7 | Cc1cc2c3cc(O)ccc3[nH]c2c2c[n+](C)ccc12.[I-] | 1e+06 M⁻¹ | > 1 µg/mL | > 1 µg/mL | 
8 | Cl.Oc1ccc2[nH]c3c(ccc4cccnc43)c2c1 | 20000 M⁻¹ | > 1 µg/mL | > 1 µg/mL | 
9 | C[n+]1cccc2c3[nH]c4ccc(O)cc4c3ccc21.[I-] | 100000 M⁻¹ | > 1 µg/mL | > 1 µg/mL | 
10 | COc1ccc2[nH]c3c(ccc4cccnc43)c2c1 | 100000 M⁻¹ |  |  | 

Further lines, with some results ahead:

Row | K app (Calf thymus DNA) | EC50 (L1210 [1]) | SMILES | EC37 (L1210 [2]) | EC37 (L1210 [3])
11 | 100000 M⁻¹ |  | c1cnc2c(c1)ccc1c3ccccc3[nH]c12 |  | 
12 | 25000 M⁻¹ | > 1 µg/mL | COc1ccc2[nH]c3c4cc[n+](C)cc4ccc3c2c1.[I-] | > 1 µg/mL | 
13 | 100000 M⁻¹ | > 1 µg/mL | Cc1cc2c3ccccc3[nH]c2c2c[n+](C)ccc12.[I-] | > 1 µg/mL | 
14 | 10000 M⁻¹ | > 1 µg/mL | C[n+]1cccc2c3[nH]c4ccccc4c3ccc21.[I-] | > 1 µg/mL | 
15 | 20000 M⁻¹ | > 1 µg/mL | C[n+]1ccc2c(ccc3c4ccccc4[nH]c23)c1.[I-] | > 1 µg/mL | 
